From ChEMBL document CHEMBL4024799, “Synthesis and Biological Characterization of Aryl Uracil Inhibitors of Hepatitis C Virus NS5B Polymerase: Discovery of ABT-072, a trans-Stilbene Analog with Good Oral Bioavailability” (J Med Chem, 2018)
The source made the active and inactive calls. The rule behind the calls is not given here.

Legend:
[1] = test system: Hepatitis C virus (isolate BK); assay: Inhibition of HCV genotype 1b BK NS5B RNA dependent RNA polymerase Y448H mutant assessed as reduction in [3H]UTP incorporation in to RNA preincubated for 15 mins followed by [3H]UTP addition measured after 3 hrs by microbeta scintillation counting method
In short: (§1)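 Standard NS5B polymerase inhibition assay using genotype 1a (H77) or 1b (BK) enzyme. RNA product formation was measured as ³H-UTP incorporated into RNA, read by scintillation counting. IC50 was calculated with a standard IC50 equation.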

[2] = Ratio of drug level in dog liver to plasma at 2.5 mg/kg, po after 24 hrs; assay type: ADME, organism-based, Canis lupus familiaris
[3] = AUC (infinity) in human at 80 mg administered as single dose; assay type: ADME; design: dose 80 mg, time infinity; settings: in vivo
In short: (§2)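 Single oral doses of 80, 160 or 320 mg in healthy subjects; plasma concentration-time profiles reported as mean (+SD); Cmax and terminal phase half-life derived.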

[4] = AUC in Sprague-Dawley rat at 5 mg/kg, po; assay type: ADME, organism-based; settings: in vivo
In short: (§3)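 Sprague-Dawley rats, n = 3 per experiment; solution in DMSO:PEG400 (1:9, v/v) given IV or oral; 5 mg/kg for both routes, and 30 mg/kg oral; plasma t1/2, Vss, clearance, Cmax, AUC and F% determined.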

[5] = Volume of distribution at steady state in dog at 2.5 mg/kg, iv; assay type: ADME, organism-based, Canis lupus familiaris; settings: in vivo, read-out: Vdss
[6] = Cmax in Sprague-Dawley rat at 5 mg/kg, po; assay type: ADME, organism-based; design: dose 5 mg/kg, route oral; settings: in vivo; in short: as §3
[7] = Half life in dog at 2.5 mg/kg, po; assay type: ADME, organism-based, Canis lupus familiaris; settings: in vivo
[8] = Half life in Sprague-Dawley rat at 5 mg/kg, po; assay type: ADME, organism-based; settings: in vivo; in short: as §3
[9] = test system: Hepatitis C virus (isolate BK); assay: Inhibition of HCV genotype 1b BK NS5B RNA dependent RNA polymerase M414T mutant assessed as reduction in [3H]UTP incorporation in to RNA preincubated for 15 mins followed by [3H]UTP addition measured after 3 hrs by microbeta scintillation counting method; in short: as §1
[10] = Tmax in human at 80 mg administered as single dose; assay type: ADME; settings: in vivo
[11] = AUC (0 to 24 hrs) in human infected with HCV genotype 1 at 160 mg administered once daily for 2 days; assay type: ADME; design: time < 24 hr, dose 160 mg; settings: in vivo
In short: (§4)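 HCV GT1-infected patients (N=4) given 160 mg once daily for 2 days; plasma Cmax, AUC and t1/2 determined.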

Canis familiaris = assay: AUC in dog at 30 mg/kg, po; assay type: ADME, organism-based, Canis lupus familiaris; settings: in vivo
Hepatitis C virus = assay: Antiviral activity against HCV genotype 1b Con1 infected in human HuH7 cells harboring HCV subgenomic bicistronic replicon after 3 days in presence of 40% human plasma by luciferase reporter gene assay; assay type: functional, cell-based, Hepacivirus hominis; settings: genotype 1b Con1, Huh-7, 72 h
In short: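 Subgenomic genotype 1a (H77) or 1b (Con1) replicons carrying firefly luciferase, transfected into Huh-7 cells. Replication inhibition was read as luciferase level in cell lysate on a luminometer and reported as EC50. Runs were done without human plasma or with 40% human plasma added, to assess inhibitor–protein binding.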

[12] = Plasma clearance in Sprague-Dawley rat at 5 mg/kg, iv; assay type: ADME, organism-based; in short: as §3
[13] = Terminal half life in human at 160 mg administered as single dose; assay type: ADME; settings: in vivo, read-out: beta t1/2 (converted); in short: as §2
[14] = Half life in Sprague-Dawley rat at 5 mg/kg, iv; assay type: ADME, organism-based; settings: in vivo; in short: as §3
[15] = test system: Hepatitis C virus (isolate H77); assay: Inhibition of HCV genotype 1a H77 NS5B RNA dependent RNA polymerase C316H mutant assessed as reduction in [3H]UTP incorporation in to RNA preincubated for 15 mins followed by [3H]UTP addition measured after 3 hrs by microbeta scintillation counting method; in short: as §1
[16] = Ratio of drug level in Sprague-Dawley rat liver to plasma at 5 mg/kg, po after 12 hrs; assay type: ADME, organism-based
In short: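 Male/female not given; Sprague-Dawley rats, n = 3 per experiment, single 5 mg/kg oral dose given as a solution in DMSO:PEG400 (1:9, v/v). Drug concentrations measured in liver tissue and plasma at 12 h and 24 h post-dose; value reported as the liver-to-plasma concentration ratio.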

[17] = Cmax in human infected with HCV genotype 1 at 160 mg administered once daily for 2 days; assay type: ADME; design: dose 160 mg; settings: in vivo; in short: as §4
[18] = Oral bioavailability in dog at 30 mg/kg; assay type: ADME, organism-based, Canis lupus familiaris; settings: in vivo

For COc1c(/C=C/c2ccc(NS(C)(=O)=O)cc2)cc(-n2ccc(=O)[nH]c2=O)cc1C(C)(C)C [ABT-072], the inhibition [1] was “inactive”, the Kp at 24 h [2] was 10 and the AUC(0-inf) [3] was 2440 ng·h/mL. It also gave an AUC [4] of 2520 ng·h/mL, a Vd [5] of 1.5 L/kg and a Cmax [6] of 280 ng/mL. For the same compound, the half-life [7] was 5.4 h, the half-life [8] was 3.1 h and the inhibition [9] was “inactive”. The Tmax [10] was 5.1 h, the AUC at 24 h [11] was 4180 ng·h/mL and the AUC (Canis familiaris) was 124000 ng·h/mL. For the same compound, the EC50 (Hepatitis C virus) was 2.4 nM, the clearance [12] was 15 mL/min/kg and the half-life [13] was 7.63 h. For the same compound, the half-life [14] was 2.9 h, the inhibition [15] was “inactive” and the Kp at 12 h [16] was 71. It also gave a Cmax [17] of 415 ng/mL and a bioavailability [18] of 61%.
